Rows were chosen to be rich in hits. Some 2.3% of all compounds tested hit in one or more screens of this group.
DNMT1 block: blocks human DNA methyltransferase DNMT1; P26358; 360,000 tested, 0.83% active; inhibition (reported as % activation of signal), % at 10 µM; DNMT1 molecular beacon, Hinp1I cleavage, fluorescence; AID 588458; in the data active = inhibition above about 50%
STEP block: inhibitors of human striatal-enriched phosphatase STEP; P54829; recombinant STEP, OMFP fluorogenic substrate, fluorescence; inhibition, % at 20 µM; 360,000 tested, 0.25% active; AID 588621;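 active = inhibition at 20 µM, scaled per plate between control wells, above about 37%, limit read from the data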;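 also: 0% = DMSO with enzyme and substrate and 100% = substrate only without enzyme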
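Assay system: isolated STEP enzyme / Timing: 20 min at room temperature, dark / Doses: 20 µM, 1% DMSO / Technique: fluorescence intensity, excitation 480 nm, emission 540 nm / Reagent: fluorogenic phosphatase substrate OMFP at 25 µM final / Measure: percent inhibition scaled to no-enzyme and uninhibited-enzyme controls, plate-pattern corrected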
Scp-1 inhibitor: inhibitors of human Scp-1 phosphatase | Q9GZU7 | Recombinant Scp1, phosphopeptide, malachite green phosphate absorbance | inhibition, % at 20 µM | 340,000 tested, 0.88% active | AID 493091;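 active = inhibition above about 50% at 20 µM, limit read from the data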;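 also: plate controls were DMSO wells with enzyme for no effect and wells lacking enzyme for full effect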
Target sequence (Q9GZU7 76-261 limits assumed): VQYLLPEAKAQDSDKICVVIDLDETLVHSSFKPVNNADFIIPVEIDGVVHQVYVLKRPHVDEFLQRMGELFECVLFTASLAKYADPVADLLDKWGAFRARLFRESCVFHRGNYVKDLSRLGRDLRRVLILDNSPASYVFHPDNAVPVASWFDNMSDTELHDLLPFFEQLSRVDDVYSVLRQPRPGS
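Times: enzyme reaction 45 min at room temperature, colour 5 min, stabilisation 30 min. Material: SCP-1 catalytic fragment, aa 76-261. Medium: Acidic Tris acetate buffer with magnesium and detergent. Signal: colorimetric free-phosphate detection, absorbance 630 nm. Read-out basis: % inhibition of SCP-1 phosphate liberation. Reagent: Phosphorylated 17-residue peptide substrate.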
Rpn11 block: inhibitors of human proteasome Rpn11; O00487; human 26S proteasome, Ub4-pepOG fluorescence polarization; 20S core pre-blocked with epoxomicin; inhibition, % at 20 µM; 360,000 tested, 0.59% active; AID 588493;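 active = inhibition at 20 µM, scaled to each plate's controls, above about 33%, limit read from the data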
LMPTP inh: blocks human LMPTP phosphatase; inhibition, % at 20 µM; 360,000 tested, 0.22% active; AID 651560; recombinant LMPTP-A, OMFP fluorogenic substrate, fluorescence intensity;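 active = compounds that cut the enzyme signal by at least half of the control window in the single-dose screen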;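 also: plate controls were DMSO wells with enzyme plus substrate for no effect and substrate without enzyme for full effect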
Target sequence (P24666 whole entry, looked up): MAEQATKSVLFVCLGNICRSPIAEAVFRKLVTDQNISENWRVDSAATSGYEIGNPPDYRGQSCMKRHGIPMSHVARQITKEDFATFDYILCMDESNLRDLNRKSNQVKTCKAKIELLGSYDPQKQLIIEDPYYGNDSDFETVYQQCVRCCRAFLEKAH
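Assay system: LMPTP-A enzyme. Input: 0.625 nM LMPTP-A final. Probe or stimulus: 400 µM OMFP. Compound dosing: single 20 µM dose. Schedule: 50 min dark incubation at room temperature. Detection: fluorescence intensity of OMFP turnover product. Read-out: percent inhibition versus substrate-only and uninhibited controls. Benchmarks: no-enzyme low control, uninhibited high control.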
SUMO1-SIM PPI: SUMO1-SIM interaction modulation; P63165; SUMO1 binding to a labelled peptide, TR-FRET, 1 h; inhibition, % at 20 µM; 360,000 tested, 0.33% active; AID 602429; in the data active = inhibition above about 37%
Target sequence (P63165 whole entry, looked up): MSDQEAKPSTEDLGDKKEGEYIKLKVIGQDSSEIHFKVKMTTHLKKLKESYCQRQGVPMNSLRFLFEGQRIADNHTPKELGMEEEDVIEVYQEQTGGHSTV
Numbers without * were called inactive.

For CC(C)(C)OC(=O)C[C@H]1C/C=C\C[C@H](CC(=O)N(CCO)Cc2ccccc2)C(=O)N[C@@H](Cc2ccccc2)COC1=O the results were DNMT1 block -1, STEP block 0, Scp-1 inhibitor -6, Rpn11 block 3, LMPTP inh 1 and SUMO1-SIM PPI 1.
CC1=CC(C)(C)N(C(=O)CSc2ncn[nH]2)c2ccc(C)cc21 was read as DNMT1 block -1, STEP block 0, Scp-1 inhibitor -7, Rpn11 block 0, LMPTP inh -1 and SUMO1-SIM PPI 43*.
Screening Cc1ccc(OCC(=O)O/N=C(\N)Cc2ccc([N+](=O)[O-])cc2)cc1C returned DNMT1 block -1, STEP block 2, Scp-1 inhibitor -7, Rpn11 block 1, LMPTP inh -2 and SUMO1-SIM PPI 1.
For CCOc1ccc(N2C(=O)CS/C2=C(\C(Cl)=C(Cl)Cl)[N+](=O)[O-])cc1 the results were DNMT1 block -12, STEP block -2, Scp-1 inhibitor -11, Rpn11 block 71*, LMPTP inh 0 and SUMO1-SIM PPI -3.
For O=C(N/N=C/c1ccccc1O)c1cccc(C(F)(F)F)c1 the results were DNMT1 block 3, STEP block 5, Scp-1 inhibitor 53*, Rpn11 block 11, LMPTP inh 20 and SUMO1-SIM PPI 4.
`CCOc1cc(/C=C2/C(=N)N3C(=NC2=O)SN=C3S(C)(=O)=O)ccc1OC(=O)c1ccco1` gave DNMT1 block 9, STEP block 0, Scp-1 inhibitor 30, Rpn11 block 62*, LMPTP inh -1 and SUMO1-SIM PPI -8.
`CCn1ccnc1[C@@H]1C[C@H]2CN(c3ccccc3OC)C(=O)[C@]23CCCN13` gave DNMT1 block -5, STEP block 5, Scp-1 inhibitor -7, Rpn11 block 2, LMPTP inh 0 and SUMO1-SIM PPI 0.
Fc1ccccc1COc1ccc(Br)cc1CNCC1CCCO1 (stereo unspecified) was read as DNMT1 block 6, STEP block -4, Scp-1 inhibitor 1, Rpn11 block -7, LMPTP inh 1 and SUMO1-SIM PPI 3.
`O=C1/C(=C\c2cc([N+](=O)[O-])ccc2O)SC(=S)N1Cc1ccc(Cl)cc1` gave DNMT1 block 57*, STEP block -18, Scp-1 inhibitor -20, LMPTP inh 4 and SUMO1-SIM PPI 19.
CC1=NN(c2ccc(Cl)c(C(=O)O)c2)C(=O)/C1=C\c1ccc(-c2ccc(C(=O)O)cc2)o1 was read as DNMT1 block 28, STEP block 21, Scp-1 inhibitor 81*, Rpn11 block -7, LMPTP inh 1 and SUMO1-SIM PPI 14.
`CCCCCCCCCCCCCCCCn1cc[n+](C)c1` gave DNMT1 block 21, STEP block 3, Scp-1 inhibitor 11, Rpn11 block 97*, LMPTP inh -4 and SUMO1-SIM PPI 37.
CC(=O)N(CN1C(=O)c2ccccc2C1=O)c1cccc(C)c1 was read as DNMT1 block -2, STEP block -3, Scp-1 inhibitor -2, Rpn11 block -2, LMPTP inh 1 and SUMO1-SIM PPI -9.
`O=C(O)c1ccccc1NS(=O)(=O)c1ccc(N/N=C/c2cccc(O)c2O)c([N+](=O)[O-])c1` gave DNMT1 block 11, STEP block 34, Scp-1 inhibitor 88*, Rpn11 block -12, LMPTP inh 69* and SUMO1-SIM PPI 37.
For CCCCCC(=O)NC(NC(=S)NC1CCS(=O)(=O)C1)C(Cl)(Cl)Cl (stereo unspecified) the results were DNMT1 block 6, STEP block -1, Scp-1 inhibitor -4, Rpn11 block -2, LMPTP inh -1 and SUMO1-SIM PPI 59*.
For O=c1c(O)cccc2cc(O)c(O)c(O)c12 the results were DNMT1 block 95*, STEP block 98*, Scp-1 inhibitor 73*, Rpn11 block 11, LMPTP inh 90* and SUMO1-SIM PPI 104*.
For O=c1cc(-c2cc3ccccc3o2)c2cc(O)ccc2o1 the results were DNMT1 block -2, STEP block 12, Scp-1 inhibitor 28, Rpn11 block -3, LMPTP inh 58* and SUMO1-SIM PPI -7.
`O=S(=O)(Nc1cc2nc3ccccc3nc2n1Cc1ccccc1)c1ccc(Cl)cc1` gave DNMT1 block 89*, STEP block -13, Scp-1 inhibitor -14, Rpn11 block -2, LMPTP inh 38 and SUMO1-SIM PPI 51*.
For O=C(Nc1nc2ccc(F)cc2s1)C1CCN(S(=O)(=O)c2cc([N+](=O)[O-])ccc2Cl)CC1 the results were DNMT1 block 27, STEP block 2, Scp-1 inhibitor 55*, Rpn11 block -13, LMPTP inh 3 and SUMO1-SIM PPI 1.
Cc1cc(C(=O)NCc2ccco2)c2ccccc2n1 was read as DNMT1 block -2, STEP block 0, Scp-1 inhibitor -11, Rpn11 block 18, LMPTP inh 0 and SUMO1-SIM PPI -4.
CC(=O)C1CCC2C3CCC4=CC(=O)C=CC4(C)C3C(=O)CC12C (stereo unspecified) was read as DNMT1 block 0, STEP block 2, Scp-1 inhibitor 6, Rpn11 block 0, LMPTP inh 0 and SUMO1-SIM PPI 1.
For CCN1CCN(C2=CC3=CC(=C(C#N)C#N)CCC3CC2)CC1 (stereo unspecified) the results were DNMT1 block active, STEP block -205, Scp-1 inhibitor -1, LMPTP inh 17 and SUMO1-SIM PPI -95.
O=C(NCCCO)C(=O)Nc1cc2c3c(c1)CCN3C(=O)CC2 was read as DNMT1 block 1, STEP block 1, Scp-1 inhibitor 0, Rpn11 block 1, LMPTP inh 0 and SUMO1-SIM PPI 1.
`CCOc1ccc(NC(=O)Cc2ccccc2)c([N+](=O)[O-])c1` gave DNMT1 block -2, STEP block 0, Scp-1 inhibitor -7, Rpn11 block -8, LMPTP inh 0 and SUMO1-SIM PPI -21.
`CCc1ccc(NC(=O)CC2C(=O)N(c3ccc(C)cc3)C(=O)N2CCc2ccncc2)cc1` (stereo unspecified) gave DNMT1 block 0, STEP block 1, Scp-1 inhibitor -4, Rpn11 block 3, LMPTP inh -2 and SUMO1-SIM PPI 2.
`CCc1ccc(C(O)c2ncc(-c3ccc4ccccc4c3)[nH]2)cc1` (stereo unspecified) gave DNMT1 block 61*, STEP block -2, Rpn11 block -2, LMPTP inh 0 and SUMO1-SIM PPI -4.
For CCn1cc(C(=O)O)c(=O)c2cc(F)c(N3CCN(C(=S)NC(=O)c4ccc(F)cc4)CC3)cc21 the results were DNMT1 block 1, STEP block 2, Scp-1 inhibitor 19, Rpn11 block 0, LMPTP inh 68* and SUMO1-SIM PPI 6.
Screening NS(=O)(=O)c1ccc(CCNC(=O)CSCC(=O)Nc2ccc(Cl)cc2)cc1 returned DNMT1 block 0, STEP block 3, Scp-1 inhibitor -8, Rpn11 block 1, LMPTP inh 3 and SUMO1-SIM PPI 4.

Compound activity as filed in PubChem.
